Published values gathered from unrelated publications.
Lines come from different studies, so protocols differ. pIC50: −log10 of the molar value. ≈ marks a conversion by molar mass, not a printed value.
Organism: Staphylococcus aureus

SMILES	assay	test system	conditions	measurement	result
C#CCCCCCCCCCCCC(O)CC(O)CO (stereo not shown)	microbial growth, broth dilution	ATCC33591 MRSA	drug-resistant strain	IC50	86.3 µg/mL
O=C(Cc1ccccc1)Sc1cccccc1=O	microbial growth, broth dilution	ATCC29213	–	MIC80	> 100 µM
CC(C)c1nn(-c2nc3ccc(Cl)cc3s2)c2c1C(=O)c1ccccc1-2	microbial growth, well diffusion	NCIM5021	500 µg/mL	inhibition zone	11 mm
O=C(O)CN1C(=O)/C(=C/c2ccc(-c3ccc(N(c4ccccc4)c4ccccc4)cc3)cc2)SC1=S	microbial killing, broth dilution	ATCC25923	–	MBC	31.3 µg/mL (≈ 59.9 µM)
CC(C)c1ccc(O)c(=O)cc1	microbial growth, broth dilution	ATCC29213	–	MIC80	66.7 µM (≈ 11 µg/mL)
Cc1nn(-c2nc3ccccc3s2)c2c1C(=O)c1ccccc1-2	microbial growth, well diffusion	NCIM5021	250 µg/mL	inhibition zone	10 mm
CCOc1ccc(-c2nc3ccc(C)cc3[nH]2)cc1	microbial growth, broth dilution	ATCC29213 MSSA	–	MIC	128 µg/mL
Cc1cc2c(F)c(Oc3ncnn4cc(OC[C@@H](C)O)c(C)c34)ccc2[nH]1	microbial growth	NCTC8325	–	MIC	> 30 µM
O=c1cccccc1SSc1cccccc1=O	microbial growth, broth dilution	ATCC29213	–	MIC80	> 100 µM
O=C(N[C@H](CO)[C@H](O)c1ccc([N+](=O)[O-])cc1)C(Cl)Cl	microbial growth	ATCC700699	–	MIC90	62.5 µg/mL (≈ 193 µM)
O=C(O)CN1C(=O)/C(=C/c2c3ccccc3c(-c3ccc(N(c4ccccc4)c4ccccc4)cc3)c3ccccc23)SC1=S	microbial killing, broth dilution	ATCC25923	–	MBC	> 1000 µg/mL
CNC(=O)c1cc(Oc2ccc(NC(=O)NC34CC5CC(CC(C5)C3)C4)cc2)ccn1	microbial growth	NCTC8325	–	MIC	> 100 µM
COc1ccc2nc(-n3nc(C(C)C)c4c3-c3ccccc3C4=O)sc2c1	microbial growth, well diffusion	NCIM5021	1000 µg/mL	inhibition zone	11 mm
CN(C[C@@H]1COCCO1)S(=O)(=O)Nc1ccc2ccc3ncc(-c4cnn(C)c4)cc3c(=O)c2c1	microbial growth	NCTC8325	–	MIC	30 µM
O=C1NC(=S)S/C1=C\c1ccc(-c2ccc(N(c3ccccc3)c3ccccc3)cc2)c2ccccc12	microbial killing, broth dilution	ATCC6538	–	MBC	> 1000 µg/mL
Cc1nn(-c2nc3ccc(Br)cc3s2)c2c1C(=O)c1ccccc1-2	microbial growth, well diffusion	NCIM5021	500 µg/mL	inhibition zone	12 mm
O=C(O)CN1C(=O)/C(=C/c2ccc(-c3ccc(N(c4ccccc4)c4ccccc4)cc3)c3ccccc23)NC1=S	microbial killing, broth dilution	ATCC6538	–	MBC	> 1000 µg/mL

SMILES	assay	test system	conditions	measurement	result
C#CCCCCC(=O)N1CCN(c2ccccc2)CC1	microbial growth	NCTC8325	–	MIC	> 100 µM
CN[C@H](CC(C)C)C(=O)N[C@H]1C(=O)N[C@@H](CC(N)=O)C(=O)N[C@H]2C(=O)N[C@H]3C(=O)N[C@H](C(=O)N[C@H](C(=O)O)c4cc(O)cc(O)c4-c4cc3ccc4O)[C@H](O)c3ccc(c(Cl)c3)Oc3cc2cc(c3O[C@@H]2O[C@H](CO)[C@@H](O)[C@H](O)[C@H]2O[C@H]2C[C@](C)(N)[C@H](O)[C@H](C)O2)Oc2ccc(cc2Cl)[C@H]1O	microbial growth, disc diffusion	ATCC29213	250 µg/disc, 24 h	inhibition zone	21 mm
CNC(=O)c1ccc2c(c1)NC(=O)/C2=C(\Nc1cccc(CN(C)C)c1)c1ccccc1	microbial growth	NCTC8325	–	MIC	> 30 µM
CCCCCCCCCCCCCC(O)CC(O)CO (stereo not shown)	microbial growth, broth dilution	ATCC33591 MRSA	drug-resistant strain	IC50	8.26 µg/mL
CC(C)Cc1nn(-c2nc3ccc(Cl)cc3s2)c2c1C(=O)c1ccccc1-2	microbial growth, well diffusion	NCIM5021	500 µg/mL	inhibition zone	11 mm
O=C1NC(=S)N/C1=C\c1c2ccccc2c(-c2ccc(N(c3ccccc3)c3ccccc3)cc2)c2ccccc12	microbial killing, broth dilution	ATCC25923	–	MBC	> 1000 µg/mL
CCc1cccc(CC)c1NC(=O)N1Cc2[nH]nc(NC(=O)c3ccc(N4CCN(C)CC4)cc3)c2C1	microbial growth	NCTC8325	–	MIC	> 30 µM
CC1(C)S[C@@H]2[C@H](NC(=O)[C@H](N)c3ccccc3)C(=O)N2[C@H]1C(=O)O	microbial growth, agar dilution	ATCC29213	26.93 µM	inhibition	100%
COC(=O)/C(=C1/OC(=O)C(c2ccccc2)=C1O)c1ccccc1	microbial growth	ATCC6538	–	pIC50	4.49
CNC(=O)c1ccc(C)c(-n2c(C)cc(OCc3ccc(F)cc3F)c(Br)c2=O)c1	microbial growth	NCTC8325	–	MIC	> 30 µM
CC(C(=O)O)N1C2=NC(c3ccc(Cl)cc3)c3c([nH]c(=O)[nH]c3=O)N2NC1(C)c1ccccc1O (stereo not shown)	microbial growth	ATCC25923	10 µg/mL, 24 h	inhibition zone	14 mm
[H]/N=C(/N)N[C@H]1[C@H](O)[C@@H](O)[C@H](O[C@@H]2O[C@@H](C)[C@](O)(C=O)[C@H]2O[C@@H]2O[C@@H](CO)[C@H](O)[C@@H](O)[C@@H]2NC)[C@@H](N/C(N)=N\[H])[C@@H]1O	microbial growth, well diffusion	NCIM5021	500 µg/mL	inhibition zone	22 mm
O=C1NC(=S)N/C1=C\c1ccc(-c2ccc(N(c3ccccc3)c3ccccc3)cc2)cc1	microbial killing, broth dilution	ATCC43300	–	MBC	> 1000 µg/mL
COc1ccc2nc(-n3nc(C)c4c3-c3ccccc3C4=O)sc2c1	microbial growth, well diffusion	NCIM5021	250 µg/mL	inhibition zone	12 mm
CCN(CCO)CCCOc1ccc2c(Nc3cc(CC(=O)Nc4cccc(F)c4)[nH]n3)ncnc2c1	microbial growth	NCTC8325	–	MIC	> 30 µM
O=C1NC(=S)S/C1=C\c1c2ccccc2c(-c2ccc(N(c3ccccc3)c3ccccc3)cc2)c2ccccc12	microbial killing, broth dilution	ATCC6538	–	MBC	> 1000 µg/mL
Cc1ccc2nc(-n3nc(C)c4c3-c3ccccc3C4=O)sc2c1	microbial growth, well diffusion	NCIM5021	125 µg/mL	inhibition zone	11 mm
